Bioassay records (PubChem)
PMI act hi M6P = human PMI activators, high substrate, primary screen, biochemical, fluorescence intensity, near-saturating mannose 6-phosphate | Mannose-6-phosphate isomerase (Homo sapiens), P34949 | coupled PMI enzyme assay, resazurin fluorescence, 20 min; active compounds read high; 1 = untreated enzyme, 0 = substrate-free blank | activation factor at 20 µM | 0.34% of 190,000 active;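 active = activation factor of 2 or more at 20 µM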
Target sequence (P34949 whole entry, looked up): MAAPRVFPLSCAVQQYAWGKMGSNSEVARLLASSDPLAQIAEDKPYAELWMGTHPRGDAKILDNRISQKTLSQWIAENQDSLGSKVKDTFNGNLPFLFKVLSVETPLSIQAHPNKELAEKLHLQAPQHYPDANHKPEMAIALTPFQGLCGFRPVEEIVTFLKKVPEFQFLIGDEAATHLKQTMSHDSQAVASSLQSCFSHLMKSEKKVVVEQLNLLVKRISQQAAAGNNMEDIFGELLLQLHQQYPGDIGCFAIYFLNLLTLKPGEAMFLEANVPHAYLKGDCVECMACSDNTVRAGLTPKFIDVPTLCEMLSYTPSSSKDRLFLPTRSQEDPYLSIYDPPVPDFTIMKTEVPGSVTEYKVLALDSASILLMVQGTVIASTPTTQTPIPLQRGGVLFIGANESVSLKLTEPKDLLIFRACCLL
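Test system – human PMI in coupled enzyme assay · Timing – 20 min incubation at room temperature · Detection – Diaphorase-driven resazurin-to-resorufin fluorescence, excitation 544, emission 590 nm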
WT yeast gro inh = growth inhibition of WT strain, primary screen, mitochondrial fusion inhibitor project, WT and mutant strains, chemical genetic; 2.1% of 190,000 active; mitochondrial fusion phenotypic screen; inhibition, % at 10 µM; in the data active = inhibition above about 58%; tested in S. cerevisiae
Diaphorase act = compounds boosting diaphorase resazurin reduction – biochemical, uHTS, resorufin fluorescence, counter-screen for diaphorase-coupled primary assays, primary screen; 0.005% of 190,000 active; Diaphorase/resazurin coupled assay, 16 min; active compounds read high; 1 = vehicle wells, 0 = NADH-free wells; activation factor at 20 µM;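 active = diaphorase activity raised at least twofold by the compound at 20 µM; inactive = activation factor below 2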
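Test system: Clostridium kluyveri diaphorase, purified enzyme. Buffer or medium: 50 mM HEPES pH 7.4 buffer plus MgCl2 and Tween 20. Also added: 0.114 mM NADH and 0.1 mM resazurin, final amounts. Dosing: compound 20 µM once, DMSO 1%. Schedule: 16 min enzyme reaction, ambient temperature. Detection: fluorescence of resorufin, 544 nm excitation, 590 nm emission.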
PMI activator = activators of human PMI, primary screen, biochemical, fluorescence intensity, near-Km mannose 6-phosphate. activation factor at 20 µM. Mannose-6-phosphate isomerase (Homo sapiens), P34949. AID 1214, 2008. 0.005% of 190,000 active. purified human PMI, coupled resazurin fluorescence, 20 min; active compounds read high; 1 = vehicle control, 0 substrate-free wells;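 active = activation factor of 2 or more at 20 µM, relative to plate controls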
L major viab = Leishmania major promastigote growth inhibition, primary screen | 9% of 200,000 active | Leishmania major promastigotes, resazurin fluorescence viability | inhibition, % at 10 µM; in the data active = inhibition above about 50%;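 also: promastigotes grown with compound for 44 hours at 28 °C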
Starred values were filed as active, the others as inactive; nt = no result given. Compounds with a hit are over-represented: about 10% of the library has one in this group of screens.

SMILES | PMI act hi M6P | WT yeast gro inh | Diaphorase act | PMI activator | L major viab
Cc1cc(OCCCCNC(C)C)cc(C(C)C)c1 | 1.1 | 19 | 0.9 | 1.2 | 97*
Fc1ccccc1Nc1nc2c(s1)CCc1ccccc1-2 | 0.4 | 64* | 0.6 | 0.7 | 9
CC(OC(=O)c1ccncc1)C(=O)Nc1cc(S(=O)(=O)N2CCCCC2)ccc1Cl (centres undefined) | 1 | 6 | 1 | 0.9 | -2
Cc1ccc2c(C(=O)N3CCN(c4ccccc4)CC3)cc(-c3cccnc3)nc2c1C | 1 | 73* | 1 | 1 | 45
O=C(OC1CCN(c2ncc(C(F)(F)F)cc2Cl)CC1)c1ccccc1 | 0.9 | 64* | 0.8 | 0.9 | -4
CCCCNC(=O)CCn1c(=O)c2ccccc2n(CC(=O)NCCc2ccc(OC)c(OC)c2)c1=O | 1 | -3 | 0.9 | 1.1 | -1
COc1cc(-c2nnc(SCC3(c4ccc(Br)cc4)OCCO3)o2)cc(OC)c1OC | 0.8 | 8 | 0.8 | 0.9 | 4
O=C(N/N=C/c1ccccn1)c1ccc(Br)cc1 | 1 | 25 | 1 | 0.9 | 97*
CC(=O)CC(c1ccc([N+](=O)[O-])cc1)c1c(O)c2ccccc2oc1=O (centres undefined) | 1 | -6 | 0.9 | 1 | 1
FC(F)(F)c1cccc(NC(=S)NCC(c2cccnc2)N2CCOCC2)c1 (centres undefined) | 1 | -2 | 1 | 1 | 61*
CNC(=O)C1Cc2ccccc2CN1S(=O)(=O)c1cccs1 (centres undefined) | 1 | 8 | 0.9 | 0.9 | 68*
CC1(C)CC(=O)C(=Cc2cn(-c3ccccc3)nc2-c2ccc(Cl)cc2)C(=O)C1 | 0.9 | -1 | 0.8 | 0.9 | 69*
OC(COCCOc1ccc(Br)cc1)CN1CCN(Cc2ccccc2)CC1 (centres undefined) | 1.2 | 44 | 0.9 | 1.2 | 85*
CCOC(=O)C1CCCN(Cc2ccc(OCC)cc2)C1 (centres undefined) | 1.1 | 1 | 0.9 | 1 | 90*
O=C(CCC1CCCC1)N1CCC(N2CCN(c3ccccc3)CC2)CC1 | 1.1 | 17 | 0.8 | 1 | 93*
COC(=O)CS(=O)(=O)c1ccsc1C(=O)Nc1ccc(F)cc1 | 0.9 | -15 | 0.9 | 0.9 | -8
COc1ccc(C(c2nnnn2C(C)(C)C)N2CCN(c3nc4ccccc4s3)CC2)cc1 (centres undefined) | 1 | 35 | 0.8 | 0.9 | 57*
S=C1NCCc2ccccc2C1c1ccccc1Cl (centres undefined) | 1 | 62* | 0.9 | 1 | -5
Cc1ccc(/C=N/N2CCN(Cc3ccc(Cl)cc3)CC2)o1 | 1 | 2 | 0.9 | 0.9 | 52*
C/C(=N/NC(=O)c1ccco1)c1cccc(NC(=O)c2ccc(C)o2)c1 | 1 | -37 | 0.9 | 1 | 66*
Oc1ccccc1N=Nc1nc(-c2ccccc2)c(-c2ccccc2)[nH]1 | 0.9 | -11 | 0.8 | 0.9 | 100*
COc1ccc(N2CCN(C(CNC(=O)C(=O)NCCC3=CCCCC3)c3ccco3)CC2)cc1 (centres undefined) | 1 | 18 | 1 | 0.9 | 86*
Cc1cc(Nc2ccccc2)n(CCO)n1 | 1 | 47 | 0.9 | 1 | -1
O=C(COc1ccc(Br)cc1)Nc1ccc(Cc2ccncc2)cc1 | 0.9 | 49 | 0.9 | 1 | 13
CC(C)C(=O)NC(=S)/C=C1/N(C)c2ccccc2C1(C)C | 1 | 0 | 1 | 0.5 | 12
SMILES | PMI act hi M6P | WT yeast gro inh | Diaphorase act | PMI activator | L major viab
Cc1ccc(N(CC(=O)NC2CCC(C)CC2)S(=O)(=O)c2cccnc2)cc1 (centres undefined) | 1.1 | -1 | 0.9 | 1 | 67*
O=C1NC(c2ccccc2)=C(c2ccc3ccccc3n2)C(c2ccccc2)N1 (centres undefined) | 0.9 | 6 | 0.7 | 0.8 | 85*
S=C(Nc1ccccc1)N1CCn2c(nc3ccccc32)C1 | 0.9 | 0 | 0.8 | 1 | 0
O=C(N/N=C/c1ccc([N+](=O)[O-])s1)C(O)c1ccccc1 (centres undefined) | 0.6 | -15 | 0.8 | 0.9 | 100*
S=C(NCCSCc1ccc(Cl)c(Cl)c1)Nc1ccccc1 | nt | nt | nt | nt | 15
Cc1c(O)ccoc1=O | 1 | 4 | 1.1 | 1.1 | -7
Cc1ccccc1Nc1c(-c2ccccn2)nc2ccccn12 | 1 | 64* | 1.2 | 1.1 | 100*
COc1ccc(S(=O)(=O)N2CN(Cc3ccco3)c3nc4ccccc4nc32)cc1 | 1.7 | 4 | 0.8 | 1.3 | 9
N#C/C(=C/c1ccc(Oc2ccc([N+](=O)[O-])cn2)cc1)C(=O)N1CCOCC1 | 1 | -1 | 0.9 | 1.1 | 66*
O=C(CCc1nc(-c2ccccc2)no1)NCCc1ccccc1 | 1.1 | 62* | 0.9 | 1 | -5
COc1ccc(OCCC(=O)OCC(=O)NCc2ccccc2)cc1 | 1 | -7 | 1 | 1 | -1
N#Cc1cc2c(nc1Cl)CCCC2 | 1 | -9 | 1 | 1 | 73*
Cc1cccc(Nc2nnc(SCC(=O)NCc3cccs3)s2)c1C | 0.9 | 4 | 0.8 | 0.9 | 58*
Cc1nc2ccccc2c(-c2ccccc2)c1CC(=O)O | 1.3 | -4 | 0.9 | 1.2 | -4
Cc1ccc(-c2ccc(C(=O)Nc3cccc(F)c3)o2)c2ccccc12 | 0.9 | 21 | 0.9 | 1.2 | 25
CC1(C)CC(=O)C(=C2SCCCS2)C(=O)C1 | 1.1 | -14 | 1 | 1.1 | -8
COc1cc(OC)c(OC)cc1CN(C)C(c1ccccc1)c1nnnn1-c1ccccc1C (centres undefined) | 0.9 | 24 | 0.7 | 0.9 | 16
COCCOCC(O)CN1CCN(c2ccccc2)CC1 (centres undefined) | 1.1 | -2 | 1 | 1 | 0
CCc1ccc(NC(=O)CC2C(=O)N(c3ccc(C)cc3)C(=O)N2CCc2ccncc2)cc1 (centres undefined) | 0.9 | 6 | 0.8 | 0.9 | 51*
O=C(/C=C/c1ccc(Cl)cc1Cl)NCCSCc1ccccc1 | 0.6 | 59* | 0.8 | 0.9 | -4
COCCCn1cc(C(=O)c2cc(OC)ccc2OCC(=O)Nc2cc(C)on2)cc(C#N)c1=O | 0.8 | -12 | 0.8 | 0.8 | 5
CCCn1c(CN2CCN(C)CC2)nc2ccccc21 | 1 | 0 | 1 | 1 | -3
CCCC(=O)NC(c1ccc2c(c1)OCO2)c1cc(Cl)c2cccnc2c1O (centres undefined) | 0.8 | -26 | 0.8 | 1.1 | 99*
C/C(=N/O)c1ccc(Oc2cnccn2)cc1 | 1 | -12 | 1 | 1.1 | -8
CC1CCCN(CCOCCOc2ccc(Cl)cc2Br)C1 (centres undefined) | 1.1 | -16 | 0.9 | 1 | 98*
Cc1cccn2c(=O)c(C=O)c(N3CCN(c4ccc(F)cc4)CC3)nc12 | 1 | 15 | 0.9 | 1 | -3
